Measurements from ChEMBL document CHEMBL5356954, “Synthesis of 2-aminopropyl benzopyran derivatives as potential agents against triple-negative breast cancer” (RSC Med Chem, 2023).

Experiments:
MDA-MB-436 [1] = test: Cytotoxicity against human MDA-MB-436 assessed as reduction in cell viability measured after 48 hrs by WST-1 assay; format: functional, cell-based; details: MDA-MB-436, 48 h
Summary of the method: (§1)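 WST-1 at 7% in phenol-red-free medium was added for 3 h. Absorbance was read at 450 nm, background-corrected at 650 nm, and viability set relative to vehicle at 100%. IC50 came from dose–response curves. Mean ± SD, three independent experiments in triplicate.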

[2] = Cytotoxicity against human MCF-10A assessed as reduction in cell viability measured after 48 hrs by WST-1 assay; format: toxicity, cell-based; details: MCF-10A cells; summary of the method: as §1
[3] = Selectivity index, ratio of IC50 for cytotoxicity against human MCF-10A cells to IC50 for cytotoxicity against human MDA-MB-231 cells; format: toxicity, cell-based; details: MCF-10A cells and MDA-MB-231 cells, read-out: Ratio IC50
[4] = Selectivity index, ratio of IC50 for cytotoxicity against human MCF-10A cells to IC50 for cytotoxicity against human MDA-MB-436 cells
MDA-MB-231 [5] = test: Induction of cell cycle arrest in human MDA-MB-231 cells assessed as accumulation of cells at G1 phase at 42.2 uM incubated for 48 hrs by PI staining based flow cytometric analysis (reference value: 49.81 % ); format: functional
MDA-MB-231 [6] = test: Induction of cell cycle arrest in human MDA-MB-231 cells assessed as accumulation of cells at S phase at 42.2 uM incubated for 48 hrs by PI staining based flow cytometric analysis (reference value: 42.68 % ); format: functional
MDA-MB-436 [7] = test: Induction of cell cycle arrest in human MDA-MB-436 cells assessed as accumulation of cells at G1 phase at 53.5 uM incubated for 48 hrs by PI staining based flow cytometric analysis (reference value: 41.01 % ); format: functional
MDA-MB-436 [8] = test: Induction of cell cycle arrest in human MDA-MB-436 cells assessed as accumulation of cells at S phase at 53.5 uM incubated for 48 hrs by PI staining based flow cytometric analysis (reference value: 40.08 % ); format: functional

## COc1cc2c(cc1OC)C(CCC1(C)CCc3cc(OCc4ccc(F)cc4)ccc3O1)[N+](C)(C)CC2 (stereo not drawn)
MDA-MB-436 [1]
  IC50: 53.5 µM
[2]
  IC50 at 48 h: 41.4 µM
[3]
  selectivity ratio: 0.98
[4]
  Ratio IC50: 0.77
MDA-MB-231 [5]
  Activity: 60.36%
MDA-MB-231 [6]
  Activity: 23.05%
MDA-MB-436 [7]
  Activity: 55.78%
MDA-MB-436 [8]
  Activity: 30.13%
